# Measurements as given in ChEMBL document CHEMBL4261548, “Mitochondria-targeted betulinic and ursolic acid derivatives: synthesis and anticancer activity” (Medchemcomm, 2017).
# Active and inactive are the calls of the source. No cut-off for these calls is given here.
# How the values were obtained:
# [1] = system: MCF7; test: Cytotoxicity against human MCF7 cells assessed as decrease in cell viability by trypan blue test; assay type: functional, cell-based
# [2] = Cytotoxicity against human Tet21N cells assessed as decrease in cell viability by trypan blue test; assay type: functional, cell-based
# [3] = system: HCT-116; test: Induction of apoptosis in human HCT116 cells assessed as release of cytochrome C from mitochondria at 3.5 uM by SDS/PAGE analysis; assay type: functional, cell-based
# Summary of the method: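 HCT116 cells at about 1 × 10^6 per 100 μl were permeabilized with 0.01% digitonin in 150 mM KCl, 1 mM MgCl2, 0.2 mM EGTA and 5 mM Tris for 10 min at room temperature. Supernatant (cytosol) and pellet (mitochondria) were separated by centrifugation. Cytochrome c in each fraction was detected by 15% SDS-PAGE and western blot.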
# [4] = system: HCT-116; test: Inhibition of mitochondrial respiration in human HCT116 cells after 24 hrs in presence of oligomycin/CCCP/rotenone/antimycin; assay type: functional, cell-based
# Summary of the method: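 About 15 000 HCT116 cells per well adhered overnight and were treated for 24 h. They were then held 1 h at 37 °C without CO2 in unbuffered DMEM (5 mM glucose, 2 mM glutamine, pH 7.4). Oxygen consumption was measured by Seahorse XF-96: basal, then sequential oligomycin, CCCP, and rotenone plus antimycin A. Data were normalized to total protein per well.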
# [5] = species on record: Homo sapiens; test: Induction of apoptosis in human Tet21N cells assessed as caspase-3 cleavage using DEVD-AMC as substrate by fluorescence assay; assay type: functional, cell-based
# [6] = system: HCT-116; test: Induction of apoptosis in human HCT116 cells assessed as caspase-3 cleavage using DEVD-AMC as substrate by fluorescence assay; assay type: functional, cell-based
# [7] = system: Splenocyte; test: Cytotoxicity against BALB/c mouse splenocytes assessed as decrease in cell viability by trypan blue test; assay type: cell-based
# [8] = system: HCT-116; test: Cell cycle arrest in human HCT116 cells assessed as accumulation at sub-G1 phase by propidium iodide staining-based flow cytometric method (reference value: 0.8%); assay type: functional
# [9] = system: RKO; test: Induction of apoptosis in human RKO cells assessed as PARP cleavage at 50 uM by Western blot analysis; assay type: functional, cell-based
# Summary of the method: (§1)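 Whole-cell lysates in lysis buffer with protease inhibitors, 10 min room temperature; insoluble material cleared at 13 000 rpm, 20 min, 4 °C; equal protein loaded for SDS-PAGE and blotted; membranes blocked 1 h in 5% non-fat milk; PARP cleavage detected by ECL. HCT116 and RKO in DMEM, SK-N-BE(2) and Tet21N in RPMI 1640 with 10% FCS; Tet21N medium also hygromycin 100 μg ml–1 and geneticin 200 μg ml–1.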
# [10] = species on record: Homo sapiens; test: Induction of apoptosis in human Tet21N cells assessed as PARP cleavage at 5 to 15 uM by Western blot analysis; assay type: functional, cell-based; summary of the method: as §1
# [11] = system: HCT-116; test: Induction of apoptosis in human HCT116 cells assessed as PARP cleavage at 20 uM by Western blot analysis; assay type: functional, cell-based; summary of the method: as §1
# [12] = system: HCT-116; test: Inhibition of mitochondrial respiration in human HCT116 cells at 1 to 2 uM after 24 hrs in presence of oligomycin/CCCP/rotenone/antimycin; assay type: functional, cell-based
# Summary of the method: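 About 15 000 cells per well adhered overnight, then treated 24 h. Washed and held 1 h at 37 °C without CO2 in unbuffered DMEM (5 mM glucose, 2 mM glutamine, pH 7.4). Seahorse XF-96 oxygen consumption read: basal, then oligomycin (proton leak), CCCP (spare capacity), rotenone plus antimycin A (non-mitochondrial). Normalized to total protein per well.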
# [13] = species on record: Homo sapiens; test: Induction of apoptosis in human SK-N-BE(2) cells assessed as PARP cleavage at 50 uM by Western blot analysis; assay type: functional, cell-based; summary of the method: as §1
Structure (SMILES),"IC50 ([1]; Homo sapiens, MCF7) [µM]",IC50 ([2]; Homo sapiens) [µM],Activity [3],IC50 [7] [µM],further results
C[C@H]1[C@H](C)CC[C@]2(C(=O)O)CC[C@]3(C)C(=CC[C@@H]4[C@@]5(C)CC[C@H](OC(=O)C(Cl)Cl)C(C)(C)[C@@H]5CC[C@]43C)[C@H]12,> 20,> 10,,,
C=C(C)[C@@H]1CC[C@]2(C(=O)OCCOCCOCC[P+](c3ccccc3)(c3ccccc3)c3ccccc3)CC[C@]3(C)[C@H](CC[C@@H]4[C@@]5(C)CC[C@H](OC(C)=O)C(C)(C)[C@@H]5CC[C@]43C)[C@@H]12 [listing 1 of 2 here],,,Active,,inhibition [4]: Dose-dependent effect
C=C(C)[C@@H]1CC[C@]2(C(=O)OCCOCCOCC[P+](c3ccccc3)(c3ccccc3)c3ccccc3)CC[C@]3(C)[C@H](CC[C@@H]4[C@@]5(C)CC[C@H](O)C(C)(C)[C@@H]5CC[C@]43C)[C@@H]12,0.7,0.74,Active,,Activity [5]: Active; inhibition [4]: Dose-dependent effect; Activity [6]: Active
C=C(C)[C@@H]1CC[C@]2(C(=O)OCCOCCOCC[P+](c3ccccc3)(c3ccccc3)c3ccccc3)CC[C@]3(C)[C@H](CC[C@@H]4[C@@]5(C)CC[C@H](OC(=O)C(Cl)Cl)C(C)(C)[C@@H]5CC[C@]43C)[C@@H]12,2.31,0.95,Active,0.66,
C[C@H]1[C@H](C)CC[C@]2(C(=O)OCCOCCOCC[P+](c3ccccc3)(c3ccccc3)c3ccccc3)CC[C@]3(C)C(=CC[C@@H]4[C@@]5(C)CC[C@H](O)C(C)(C)[C@@H]5CC[C@]43C)[C@H]12,1.59,0.81,Active,,
C[C@H]1[C@H](C)CC[C@]2(C(=O)OCCCC[P+](c3ccccc3)(c3ccccc3)c3ccccc3)CC[C@]3(C)C(=CC[C@@H]4[C@@]5(C)CC[C@H](OC(=O)C(Cl)Cl)C(C)(C)[C@@H]5CC[C@]43C)[C@H]12,2.76,4.4,Active,1.75,
C=C(C)[C@@H]1CC[C@]2(C(=O)OCCOCCOCC[P+](c3ccccc3)(c3ccccc3)c3ccccc3)CC[C@]3(C)[C@H](CC[C@@H]4[C@@]5(C)CC[C@H](OC(C)=O)C(C)(C)[C@@H]5CC[C@]43C)[C@@H]12 [listing 2 of 2 here],,,,,IC50 ([1]; mcf7): 1.51 µM; IC50 [2]: 1.28 µM
C=C(C)[C@@H]1CC[C@]2(C(=O)O)CC[C@]3(C)[C@H](CC[C@@H]4[C@@]5(C)CC[C@H](O)C(C)(C)[C@@H]5CC[C@]43C)[C@@H]12 [BETULINIC ACID],> 25,,inactive,,Activity [5]: inactive; Activity [8]: 2.2%; Activity [9]: Active; Activity [10]: Active; Activity [11]: Active; inhibition [12]: inactive; Activity [6]: inactive; Activity [13]: Active
C=C(C)[C@@H]1CC[C@]2(C(=O)OCCCC[P+](c3ccccc3)(c3ccccc3)c3ccccc3)CC[C@]3(C)[C@H](CC[C@@H]4[C@@]5(C)CC[C@H](OC(=O)C(Cl)Cl)C(C)(C)[C@@H]5CC[C@]43C)[C@@H]12,0.8,1.26,Active,1.95,
C=C(C)[C@@H]1CC[C@]2(C(=O)O)CC[C@]3(C)[C@H](CC[C@@H]4[C@@]5(C)CC[C@H](OC(=O)C(Cl)Cl)C(C)(C)[C@@H]5CC[C@]43C)[C@@H]12,15.9,4.9,,,
C[C@H]1[C@H](C)CC[C@]2(C(=O)OCCOCCOCC[P+](c3ccccc3)(c3ccccc3)c3ccccc3)CC[C@]3(C)C(=CC[C@@H]4[C@@]5(C)CC[C@H](OC(=O)C(Cl)Cl)C(C)(C)[C@@H]5CC[C@]43C)[C@H]12,3.9,1.18,Active,1.13,
C=C(C)[C@@H]1CC[C@]2(C(=O)OCCOCCOCC[P+](c3ccccc3)(c3ccccc3)c3ccccc3)CC[C@]3(C)[C@H](CC[C@@H]4[C@@]5(C)CC[C@H](OC(C)=O)C(C)(C)[C@@H]5CC[C@]43C)[C@@H]12.[Br-],0.85,0.98,,,Activity [8]: 29.9%
